Our source for the solubility and IC50 values is ChEMBL document CHEMBL1157911, “A prodrug approach towards the development of tricyclic-based FBPase inhibitors” (Bioorg Med Chem Lett, 2010).

The structures appear in SMILES notation. Converted amounts (≈) assume the structure as drawn. Some results are limits rather than exact numbers.

Data set [1] is described as follows: Solubility at pH 1.2. In kind it is physicochemical. The settings on record: buffer. The gist of the method:
(§1)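 Solubility measured in Japanese Pharmacopoeia test fluids: first fluid (JP1, pH 1.2, simulating gastric conditions) and second fluid (JP2, pH 6.8, simulating intestinal conditions).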

The nature of data set [2]: Solubility at pH 6.8. In kind it is physicochemical. The settings on record: buffer. Summed up:
as §1

Data set [3] is described as follows: Inhibition of fructose-1,6-bisphosphatase in monkey hepatocytes assessed as glucose production. Type of data set: cell-based. The settings on record: Macaca mulatta, Hepatocyte.
Data set [4] addresses Cytochrome P450 3A4 (Homo sapiens, UniProt P08684). Kind of data set: Inhibition of CYP3A4. Type of data set: ADME.

Chain of Cytochrome P450 3A4 (P08684 whole entry): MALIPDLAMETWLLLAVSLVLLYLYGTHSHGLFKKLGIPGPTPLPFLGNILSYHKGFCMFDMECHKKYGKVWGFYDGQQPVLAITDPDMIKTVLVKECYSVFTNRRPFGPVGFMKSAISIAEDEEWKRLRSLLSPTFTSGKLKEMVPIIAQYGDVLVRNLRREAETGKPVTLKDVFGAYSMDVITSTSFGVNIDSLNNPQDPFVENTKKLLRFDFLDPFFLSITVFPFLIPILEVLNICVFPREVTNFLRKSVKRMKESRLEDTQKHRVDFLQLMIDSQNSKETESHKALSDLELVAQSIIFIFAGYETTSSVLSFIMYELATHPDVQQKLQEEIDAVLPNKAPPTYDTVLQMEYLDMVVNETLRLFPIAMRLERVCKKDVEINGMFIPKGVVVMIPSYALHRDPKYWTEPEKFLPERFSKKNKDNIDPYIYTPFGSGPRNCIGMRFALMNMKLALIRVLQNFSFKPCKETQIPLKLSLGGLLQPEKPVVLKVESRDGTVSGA

For `Cc1cc(OC[P@@]2(=O)OCC[C@@H](c3ccncc3)O2)c2c(c1C)Cc1scnc1-2` (racemic), the solubility – broadly, the dissolved amount per volume that the medium holds – in data set [1] was found to be 88 µg/mL (≈ 205 µM); in data set [2], 51 µg/mL (≈ 119 µM). The half-maximal inhibitory concentration (IC50) – broadly, the concentration at which inhibition is half-maximal – in data set [3] was determined as 41 µM.

Consider `Cc1cc(OC[P@@]2(=O)OCC[C@@H](c3cccnc3)O2)c2c(c1C)Cc1scnc1-2` (racemic), for which the IC50 in data set [4] amounted to 2.9 µM; in data set [3] it was 8.8 µM. The solubility is 86 µg/mL (≈ 201 µM) in data set [1] and 84 µg/mL (≈ 196 µM) in data set [2].

`Cc1cc(OC[P@@]2(=O)OCC[C@@H](c3cccc(Cl)c3)O2)c2c(c1C)Cc1scnc1-2`: the IC50 in data set [4] worked out at 0.42 µM; in data set [3], 15 µM. Also, the solubility was 19 µg/mL (≈ 41.1 µM) in data set [1] and under 0.5 µg/mL in data set [2].

With `Cc1cc(OC[P@]2(=O)OCC[C@@H](c3ccc(Cl)cc3)O2)c2c(c1C)Cc1scnc1-2` (racemic), the IC50 is 0.73 µM in data set [4] and over 100 µM in data set [3]. For the same molecule, the solubility in data set [1] and in data set [2] was under 0.5 µg/mL in each case.

As to `COc1cccc([C@@H]2CCO[P@@](=O)(COc3cc(C)c(C)c4c3-c3ncsc3C4)O2)c1` (racemic), the IC50 was 0.3 µM in data set [4] and over 100 µM in data set [3]. In addition, the solubility in data set [1] and in data set [2] was under 0.5 µg/mL throughout.

Regarding `Cc1ccncc1[C@@H]1CCO[P@](=O)(COc2cc(C)c(C)c3c2-c2ncsc2C3)O1` (racemic), the IC50 is 5.2 µM in data set [4] and over 100 µM in data set [3]. Besides, the solubility in data set [1] was over 100 µg/mL; in data set [2], 81 µg/mL (≈ 183 µM).

In the case of `Cc1cc(OC[P@]2(=O)OCC[C@@H](c3cccc(Cl)c3)O2)c2c(c1C)Cc1scnc1-2`, the values for the IC50 in data set [4] and in data set [3] were 2.7 µM and over 100 µM, respectively. Further, the solubility in data set [1] and in data set [2] was under 0.5 µg/mL each time.

Turning to `Cc1cc(OC[P@]2(=O)OCC[C@H](c3cccnc3C)O2)c2c(c1C)Cc1scnc1-2` (racemic), the IC50 in data set [4] came to 5.8 µM; in data set [3], 11 µM. The solubility in data set [1] was 87 µg/mL (≈ 197 µM); in data set [2], 83 µg/mL (≈ 188 µM).

Consider `CCOC(=O)[C@H](C)NP(=O)(COc1cc(C)c(C)c2c1-c1ncsc1C2)N[C@@H](C)C(=O)OCC`, for which the IC50 amounted to 0.58 µM in data set [4] and 6.8 µM in data set [3]. In addition, the solubility came out at 27 µg/mL (≈ 53 µM) in data set [1] and 66 µg/mL (≈ 130 µM) in data set [2].

With `COc1cccc([C@@H]2CCO[P@](=O)(COc3cc(C)c(C)c4c3-c3ncsc3C4)O2)c1` (racemic), the IC50 in data set [4] is 0.27 µM; in data set [3], over 100 µM. Further, the results for the solubility in data set [1] and in data set [2] were 17 µg/mL (≈ 37.2 µM) and 0.8 µg/mL (≈ 1.75 µM), respectively.

As for `Cc1cc(OC[P@@]2(=O)OCC[C@@H](c3ccccn3)O2)c2c(c1C)Cc1scnc1-2` (racemic), the IC50 in data set [4] amounted to 8.4 µM; in data set [3], 22 µM. Further, the values for the solubility in data set [1] and in data set [2] were 86 µg/mL (≈ 201 µM) and 73 µg/mL (≈ 170 µM), respectively.

Regarding `Cc1cc(OC[P@@]2(=O)OCC[C@@H](c3ccc(Cl)cc3)O2)c2c(c1C)Cc1scnc1-2` (racemic), the half-inhibitory concentration (IC50) in data set [4] is 0.65 µM; in data set [3], 66 µM. Moreover, the figures for the solubility in data set [1] and in data set [2] were 4.4 µg/mL (≈ 9.53 µM) and under 0.5 µg/mL, respectively.

Consider `Cc1cc(OC[P@@]2(=O)OCC[C@@H](c3cccnc3C)O2)c2c(c1C)Cc1scnc1-2`, for which the IC50 in data set [4] is 15 µM; in data set [3], 4 µM. Besides, the solubility in data set [1] came to 88 µg/mL (≈ 199 µM); in data set [2] it was 84 µg/mL (≈ 190 µM).
